Measured values: ChEMBL document CHEMBL1123691, “Multisubstrate inhibitors of dopamine beta-hydroxylase. 2. Structure-activity relationships at the phenethylamine binding site” (J Med Chem, 1987)

Experiments:
[1] = molecular target: T1, Dopamine beta-hydroxylase (Bos taurus, UniProt P15101); assay: […] against bovine Dopamine beta hydroxylase […]; Range is between (4.2-5.3).
T1 sequence (P15101 whole entry): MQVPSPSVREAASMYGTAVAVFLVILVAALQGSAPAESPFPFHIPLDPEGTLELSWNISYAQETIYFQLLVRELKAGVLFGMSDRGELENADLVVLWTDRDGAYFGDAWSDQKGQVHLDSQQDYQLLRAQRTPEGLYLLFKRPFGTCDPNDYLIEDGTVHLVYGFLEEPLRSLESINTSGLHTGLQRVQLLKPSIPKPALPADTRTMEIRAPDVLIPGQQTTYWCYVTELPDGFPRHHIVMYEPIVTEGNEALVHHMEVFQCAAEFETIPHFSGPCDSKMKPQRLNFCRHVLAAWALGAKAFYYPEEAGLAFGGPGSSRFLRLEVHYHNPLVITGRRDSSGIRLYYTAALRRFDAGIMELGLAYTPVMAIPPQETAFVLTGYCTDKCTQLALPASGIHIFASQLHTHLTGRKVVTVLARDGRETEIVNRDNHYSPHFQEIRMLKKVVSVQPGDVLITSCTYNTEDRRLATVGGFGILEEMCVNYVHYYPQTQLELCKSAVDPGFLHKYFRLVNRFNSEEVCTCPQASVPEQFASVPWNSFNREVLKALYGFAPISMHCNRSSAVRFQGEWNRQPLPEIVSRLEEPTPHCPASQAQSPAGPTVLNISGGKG

[2] = molecular target: T1, Dopamine beta-hydroxylase
[3] = Partition coefficient (logP); assay type: physicochemical; conditions: octanol/water
How it was run: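 Octanol/pH 7.4 phosphate buffer partitioning at four concentrations, with UV assay of each phase. D taken at infinite dilution by linear regression. pKa by titration in 2:1 MeOH-H2O.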

Rattus norvegicus [4] = assay: Mean arterial blood pressure at 4 hr post drug at po dose of 50 mg/kg for the indicated number of SHR (spontaneous hypertensive rats) relative to blood pressure before dosing (expt. no. 12); assay type: functional
How it was run: (§1)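 Male Okamoto-Aoki SHR, 16–18 weeks, 275-310 g. Femoral artery cannulated under methohexital (10 mg/kg iv), with 2 h recovery, unrestrained. Drug given ip in 20% DMF or po as suspension in 5% PEG 400/1% methocel. BP recorded every 0.5 h for 5–6 h. Mean arterial BP change at 4 h versus predose; mean ± SEM, n rats; vehicle controls run in parallel.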

Rattus norvegicus [5] = assay: Mean arterial blood pressure at 4 hr post drug at ip dose of 50 mg/kg for the indicated number of SHR (spontaneous hypertensive rats) relative to blood pressure before dosing; assay type: functional; conditions: route intraperitoneal; how it was run: as §1
[6] = molecular target: T2, Dopamine beta-hydroxylase (Bos taurus) (UniProt P15101); assay: Inhibitor dissociation constant vs. tyramine substrate against Dopamine beta hydroxylase at pH 4.5.
T2 sequence (whole entry): T1 sequence (P15101 whole entry)
How it was run: (§2)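 Homogeneous purified DBH with specific activity 25-42 units/mg, with tyramine as the varied substrate. The pH 4.5 condition is predominantly ordered: phenethylamine binds before oxygen. The pH 6.6 condition is random. Kis is from standard competitive/noncompetitive kinetic fits, reported as mean ± SEM.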

Rattus norvegicus [7] = assay: Mean arterial blood pressure at 4 hr post drug at po dose of 50 mg/kg for the indicated number of SHR (spontaneous hypertensive rats) relative to blood pressure before dosing (expt. no. 13); assay type: functional; conditions: dose 100 mg/kg, in the assay text read “100 mg/kg” for “50 mg/kg”; how it was run: as §1
Rattus norvegicus [8] = assay: Change in DA/NE (Dopamine/Norepinephrine) ratio after oral dosing (50 mg/kg); assay type: functional
How it was run: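 Adult male Okamoto-Aoki SHR given vehicle (5% PEG 400, 1% methocel) or suspended drug orally, two doses 18 h apart. Mesenteric arteries taken 2 h after second dose and homogenized in 0.4 M HClO4 with Na2S2O5 and EDTA at 0 °C. Supernatant incubated 60 min at 37 °C with rat liver COMT and [methyl-3H]-S-adenosylmethionine, pH 9.6 Tris; DA and NE measured.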

[9] = molecular target: T1, Dopamine beta-hydroxylase; assay: Inhibitory Concentration against bovine Dopamine beta hydroxylase (DBH); Range is between (4.9-6.5)
[10] = molecular target: T1, Dopamine beta-hydroxylase; remark: listed apart in the source
[11] = molecular target: T2, Dopamine beta-hydroxylase (Bos taurus); assay: Percent inhibition against bovine Dopamine beta hydroxylase (DBH) at 10E-4 M
How it was run: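 DBH activity measured in the presence of 10^-4 M compound; result expressed as percent inhibition.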

Rattus norvegicus [12] = assay: Mean arterial blood pressure at 4 hr post drug at ip dose of 100 mg/kg for the indicated number of SHR (spontaneous hypertensive rats) relative to blood pressure before dosing; assay type: functional; conditions: route intraperitoneal; how it was run: as §1
[13] = molecular target: T1, Dopamine beta-hydroxylase; remark: listed apart in the source
[14] = molecular target: T1, Dopamine beta-hydroxylase; remark: listed apart in the source
[15] = molecular target: T2, Dopamine beta-hydroxylase (Bos taurus); assay: Inhibitor dissociation constant vs. tyramine substrate against Dopamine beta hydroxylase at pH 6.0
How it was run: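 Purified homogeneous DBH, specific activity 25-42 units/mg, assayed at pH 6.0 with tyramine as the varied substrate. Kis taken as slope inhibition constant from Cleland COMP/NONCOMP fits; mean ± SEM.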

[16] = molecular target: T1, Dopamine beta-hydroxylase; assay: Inhibitory Concentration against bovine Dopamine beta hydroxylase (DBH); Range is between (21-37).
[17] = molecular target: T1, Dopamine beta-hydroxylase; assay: Inhibitory Concentration against bovine Dopamine beta hydroxylase (DBH); Range is between (1.7-2.4)
[18] = molecular target: T1, Dopamine beta-hydroxylase; remark: listed apart in the source
[19] = molecular target: T1, Dopamine beta-hydroxylase; remark: listed apart in the source
[20] = molecular target: T1, Dopamine beta-hydroxylase; remark: listed apart in the source
[21] = molecular target: T2, Dopamine beta-hydroxylase (Bos taurus); assay: Inhibitor dissociation constant vs. tyramine substrate against Dopamine beta hydroxylase at pH 6.6; how it was run: as §2
[22] = molecular target: T1, Dopamine beta-hydroxylase; assay: Inhibitory Concentration against bovine Dopamine beta hydroxylase (DBH); Range is between (0.060-0.0877).
[23] = molecular target: T1, Dopamine beta-hydroxylase; remark: listed apart in the source
[24] = molecular target: T1, Dopamine beta-hydroxylase; remark: listed apart in the source
[25] = molecular target: T1, Dopamine beta-hydroxylase; remark: listed apart in the source
[26] = molecular target: T1, Dopamine beta-hydroxylase; remark: listed apart in the source
[27] = molecular target: T1, Dopamine beta-hydroxylase; assay: […] against bovine Dopamine beta hydroxylase […]; Range is between (1.8-2.6).
[28] = molecular target: T1, Dopamine beta-hydroxylase; assay: Inhibitory Concentration against bovine Dopamine beta hydroxylase (DBH); Range is between (56-72).
[29] = molecular target: T1, Dopamine beta-hydroxylase; remark: listed apart in the source
[30] = molecular target: T1, Dopamine beta-hydroxylase; assay: Inhibitory Concentration against bovine Dopamine beta hydroxylase (DBH); Range is between (7-38).
[31] = molecular target: T1, Dopamine beta-hydroxylase; remark: listed apart in the source
[32] = molecular target: T1, Dopamine beta-hydroxylase; remark: listed apart in the source
[33] = molecular target: T1, Dopamine beta-hydroxylase; assay: Inhibitory Concentration against bovine Dopamine beta hydroxylase (DBH); Range is between (23-41).
[34] = molecular target: T1, Dopamine beta-hydroxylase; remark: listed apart in the source
[35] = molecular target: T1, Dopamine beta-hydroxylase; assay: Inhibitory Concentration against bovine Dopamine beta hydroxylase (DBH); Range is between (36-102)
[36] = molecular target: T1, Dopamine beta-hydroxylase; assay: Inhibitory Concentration against bovine Dopamine beta hydroxylase (DBH); Range is between (10-14).
[37] = molecular target: T1, Dopamine beta-hydroxylase; remark: listed apart in the source
[38] = molecular target: T1, Dopamine beta-hydroxylase; remark: listed apart in the source
[39] = molecular target: T1, Dopamine beta-hydroxylase; remark: listed apart in the source
[40] = molecular target: T1, Dopamine beta-hydroxylase; remark: listed apart in the source

Fc1cc(F)cc(CCCn2cc[nH]c2=S)c1
IC50 [1]: 4.7 µM

COc1ccc(Cn2cc[nH]c2=S)cc1[N+](=O)[O-]
IC50 [2]: 359 µM

Fc1cc(F)cc(Cn2cc[nH]c2=S)c1
logP [3]: 1.98
Decrease (Rattus norvegicus [4]): 22 mmHg
Decrease (Rattus norvegicus [5]): 50 mmHg
Kis [6]: 0.041 µM
Decrease (Rattus norvegicus [7]): 28 mmHg
Increase (Rattus norvegicus [8]): 407%

Fc1cccc(Cn2cc[nH]c2=S)c1
logP [3]: 1.7
IC50 [9]: 5.6 µM
Kis [6]: 0.108 µM
Increase (Rattus norvegicus [8]): 364%

Oc1ccc(Cn2cc[nH]c2=S)cc1O
IC50 [10]: 2.2 µM

COc1ccc(Cn2cc[nH]c2=S)cc1F
inhibition [11]: 67%

COc1ccc(Cn2cc[nH]c2=S)cc1C
inhibition [11]: 72%

Oc1c(Cl)cc(Cn2cc[nH]c2=S)cc1Cl
Decrease (Rattus norvegicus [12]): 28 mmHg
IC50 [13]: 0.68 µM
Increase (Rattus norvegicus [8]): 12%

Cc1cc(Cn2cc[nH]c2=S)ccc1O
IC50 [14]: 49 µM

Cc1ccccc1Cn1cc[nH]c1=S
inhibition [11]: 15%

S=c1[nH]ccn1Cc1ccccc1
Kis [15]: 0.83 µM

S=c1[nH]ccn1Cc1ccc(Cl)c(Cl)c1
IC50 [16]: 28 µM

Cc1cccc(C)c1Cn1cc[nH]c1=S
inhibition [11]: 5%

FC(F)(F)c1ccc(Cn2cc[nH]c2=S)cc1
Kis [15]: 9.04 µM
inhibition [11]: 25%

COc1ccc(Cn2ccnc2S)cc1S(N)(=O)=O
inhibition [11]: 7%

S=c1[nH]ccn1Cc1ccc(Br)cc1
Kis [15]: 3.42 µM
inhibition [11]: 43%

Oc1ccc(Cn2cc[nH]c2=S)cc1Cl
IC50 [17]: 2 µM

S=c1[nH]ccn1Cc1c(Cl)cccc1Cl
inhibition [11]: 7%

OCc1ccc(Cn2ccnc2S)cc1
inhibition [11]: 6%

S=c1[nH]ccn1Cc1ccc(Cl)cc1
IC50 [18]: 96 µM

Fc1ccc(Cn2cc[nH]c2=S)cc1
IC50 [19]: 47 µM

Oc1ccc(Cn2cc[nH]c2=S)cc1C(F)(F)F
IC50 [20]: 121 µM

Oc1c(F)cc(Cn2cc[nH]c2=S)cc1F
logP [3]: 1.08
Kis [21]: 0.039 µM
Decrease (Rattus norvegicus [5]): 36 mmHg
Kis [6]: 0.0057 µM
Increase (Rattus norvegicus [8]): 165%
IC50 [22]: 0.074 µM

COc1c(F)cc(Cn2cc[nH]c2=S)cc1F
IC50 [23]: 36 µM

COc1cccc(OC)c1Cn1cc[nH]c1=S
inhibition [11]: 10%

S=c1[nH]ccn1Cc1ccccc1Cl
inhibition [11]: 14%

COc1cccc(Cn2cc[nH]c2=S)c1
IC50 [24]: 157 µM

S=c1[nH]ccn1Cc1cccc(Cl)c1Cl
IC50 [25]: 52 µM

COc1ccc(Cn2cc[nH]c2=S)cc1Br
inhibition [11]: 60%

Oc1ccc(Cn2cc[nH]c2=S)cc1F
logP [3]: 1.12
Decrease (Rattus norvegicus [12]): 32 mmHg
Increase (Rattus norvegicus [8]): 78%
IC50 [26]: 1.5 µM

Cc1ccc(Cn2cc[nH]c2=S)cc1
Kis [15]: 9.77 µM
inhibition [11]: 34%

S=c1[nH]ccn1CCCc1cc(Cl)cc(Cl)c1
IC50 [27]: 2.1 µM

Oc1ccc(Cn2cc[nH]c2=S)cc1
logP [3]: 1.02
Decrease (Rattus norvegicus [5]): 22 mmHg
Increase (Rattus norvegicus [8]): 92%

Oc1c(F)c(F)c(Cn2cc[nH]c2=S)c(F)c1F
IC50 [28]: 62 µM

COc1ccccc1Cn1cc[nH]c1=S
inhibition [11]: 68%

S=c1[nH]ccn1Cc1c(Cl)cc(Cl)cc1Cl
IC50 [29]: 102 µM

S=c1[nH]ccn1Cc1ccc(Cl)cc1Cl
IC50 [30]: 17 µM

O=[N+]([O-])c1ccc(Cn2cc[nH]c2=S)cc1
IC50 [31]: 53 µM

O=C(O)c1ccc(Cn2ccnc2S)cc1
inhibition [11]: 1%

S=c1[nH]ccn1Cc1cc(Cl)ccc1Cl
IC50 [32]: 97 µM

COc1ccc(Cn2cc[nH]c2=S)cc1OC
inhibition [11]: 15%

O=[N+]([O-])c1cc(Cn2cc[nH]c2=S)ccc1O
IC50 [33]: 31 µM

Oc1ccc(Cn2cc[nH]c2=S)cc1Br
IC50 [34]: 12 µM

Oc1cc(Cl)c(Cn2cc[nH]c2=S)c(Cl)c1
IC50 [35]: 75 µM

S=c1[nH]ccn1Cc1cccc(Cl)c1
IC50 [36]: 12 µM

S=c1[nH]ccn1Cc1cc(Cl)cc(Cl)c1
logP [3]: 1.78
Increase (Rattus norvegicus [8]): 197%
IC50 [37]: 2.4 µM

Oc1cccc(Cn2cc[nH]c2=S)c1
IC50 [38]: 148 µM

Oc1ccccc1Cn1cc[nH]c1=S
IC50 [39]: 580 µM

COc1c(Cl)cc(Cn2cc[nH]c2=S)cc1Cl
IC50 [40]: 47 µM

COc1cc(Cl)c(Cn2cc[nH]c2=S)c(Cl)c1
inhibition [11]: 32%

COc1ccc(Cn2cc[nH]c2=S)cc1C(F)(F)F
inhibition [11]: 29%
